Bioassay records: PubChem, Sanford-Burnham Center for Chemical Genomics
SENP7 block = SENP7 protease inhibitors, primary screen, biochemical, luminescence, uHTS. inhibition, % at 5 µM. recombinant SENP7, Z-RLRGG-aminoluciferin luminescence, 40 min. 330,000 tested, 1.5% active;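 active = inhibition above about 50% at the single test dose, limit read from the data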;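 also: plate controls were DMSO with enzyme for no effect and no enzyme buffer wells for full effect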
SENP8 block-1 = SENP8 protease inhibitors, primary screen, biochemical, luminescence; Sentrin-specific protease 8 (Homo sapiens), Q96LD8; AID 2540, 2010; inhibition, % at 10 µM; purified SENP8, Z-RLRGG-aminoluciferin cleavage; 330,000 tested, 1.2% active; in the data active = inhibition above about 50%
SENP6 block = SENP6 protease inhibitors, primary screen, biochemical, luminescence, uHTS | Recombinant SENP6 catalytic domain, aminoluciferin luminescence | inhibition, % at 10 µM | 330,000 tested, 1.8% active | AID 2599, 2010;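 active = inhibition above about 50% at the single tested dose, limit read from the data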;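 also: plate controls were DMSO wells with enzyme for no effect and DMSO wells lacking enzyme for full effect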
SENP8 block-2 = human SENP8 protease inhibitors, primary screen, biochemical, fluorescence, Nedd8 protein substrate, uHTS. Sentrin-specific protease 8 (Homo sapiens), Q96LD8. recombinant SENP8. inhibition, % at 20 µM. 360,000 tested, 0.64% active; in the data active = inhibition mostly above about 40%, no sharp cut-off; inactive = mostly below about 27%
Apaf-1 inh = inhibitors of human Apaf-1 apoptosome, primary screen, biochemical, DEVD-Rh110 fluorescence, uHTS. 330,000 tested, 0.71% active. inhibition, % at 20 µM. reconstituted apoptosome caspase-3 activity. AID 489030, 2010; active = inhibition of at least 40% at 20 µM;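 also: plate controls were DMSO wells for no effect and DEVD-CHO caspase inhibitor wells for full effect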
Target sequence (O14727 whole entry, looked up): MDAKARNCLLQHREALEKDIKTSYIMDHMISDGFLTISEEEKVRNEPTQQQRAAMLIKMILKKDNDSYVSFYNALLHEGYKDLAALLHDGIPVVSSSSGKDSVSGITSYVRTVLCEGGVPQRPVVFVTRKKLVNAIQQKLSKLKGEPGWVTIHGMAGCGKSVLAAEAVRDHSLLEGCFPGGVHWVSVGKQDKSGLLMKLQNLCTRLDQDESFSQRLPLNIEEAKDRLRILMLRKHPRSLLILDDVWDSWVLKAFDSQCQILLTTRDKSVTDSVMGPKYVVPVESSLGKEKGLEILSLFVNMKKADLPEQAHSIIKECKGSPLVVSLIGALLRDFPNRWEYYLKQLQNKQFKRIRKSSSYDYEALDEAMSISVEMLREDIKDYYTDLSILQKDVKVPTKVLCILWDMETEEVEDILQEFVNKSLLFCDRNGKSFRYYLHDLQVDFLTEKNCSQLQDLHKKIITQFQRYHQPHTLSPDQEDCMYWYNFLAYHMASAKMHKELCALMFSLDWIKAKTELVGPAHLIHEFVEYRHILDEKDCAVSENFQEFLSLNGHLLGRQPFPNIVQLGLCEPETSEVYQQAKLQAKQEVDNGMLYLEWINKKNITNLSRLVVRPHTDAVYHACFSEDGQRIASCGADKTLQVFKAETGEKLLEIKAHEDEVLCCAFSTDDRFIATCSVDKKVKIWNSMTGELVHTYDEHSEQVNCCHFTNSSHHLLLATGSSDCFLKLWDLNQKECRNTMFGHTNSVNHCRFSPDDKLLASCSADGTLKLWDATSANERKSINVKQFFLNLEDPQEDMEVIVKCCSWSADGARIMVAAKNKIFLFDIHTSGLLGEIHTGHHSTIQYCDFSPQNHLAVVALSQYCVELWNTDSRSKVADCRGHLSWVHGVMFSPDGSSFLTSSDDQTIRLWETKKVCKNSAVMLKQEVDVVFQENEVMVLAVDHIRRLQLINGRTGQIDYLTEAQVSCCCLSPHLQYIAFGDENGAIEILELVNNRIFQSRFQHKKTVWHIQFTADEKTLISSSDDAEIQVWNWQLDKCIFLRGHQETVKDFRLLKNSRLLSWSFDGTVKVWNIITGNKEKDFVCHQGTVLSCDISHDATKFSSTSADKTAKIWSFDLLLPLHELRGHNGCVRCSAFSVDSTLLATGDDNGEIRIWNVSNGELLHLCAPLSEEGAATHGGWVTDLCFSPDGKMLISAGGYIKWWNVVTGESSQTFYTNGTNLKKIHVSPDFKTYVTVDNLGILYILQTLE
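Material: cell-free apoptosome with Apaf-1, procaspase-3 and caspase-9; Buffer or medium: Hepes pH 7.5 with detergent and BSA; Reagent: cytochrome c trigger plus (Z-DEVD)2-Rh110 caspase-3 substrate; Times: compound with Apaf-1, dATP, procaspase-3 30 min, then 50 min reaction, room temperature; Technique: Rh110 fluorescence intensity.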
UBC13 inh = UBC13 polyubiquitin chain formation inhibitors, primary screen, biochemical, TR-FRET, uHTS. inhibition, % at 20 µM. 330,000 tested, 0.47% active. Ubiquitin-conjugating enzyme E2 N (Homo sapiens), P61088. AID 485273, 2010; in the data active = inhibition above about 45%, passing the limit was not always enough
SENP8 conf = SENP8 protease inhibitors, retest, confirmation, biochemical, luminescence, single concentration. shares compounds with SENP7 block. Recombinant SENP8, Z-RLRGG-aminoluciferin luminescence, 60 min. inhibition, % at 12.5 µM. 6,200 tested, 40% active. AID 488912, 2010;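 active = mean inhibition across replicates above about 50%, limit read from the data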
SENP6 conf = SENP6 protease inhibitors, confirmation, biochemical, luminescence, single concentration. shares compounds with SENP7 block. recombinant SENP6, Z-RLRGG-aminoluciferin luminescence. inhibition, % at 12.5 µM. 6,200 tested, 58% active
SENP7 conf = SENP7 protease inhibitors, retest, confirmation, biochemical, luminescence, single concentration; shares compounds with SENP7 block; recombinant SENP7, Z-RLRGG-aminoluciferin luminescence, 40 min; inhibition, % at 12.5 µM; 6,200 tested, 69% active; AID 488917, 2010
Casp3 SENP sel = caspase-3 protease inhibitors, confirmation, selectivity assay for SENP inhibitor project, biochemical, single concentration. purified caspase-3, Z-DEVD-aminoluciferin luminescence, 60 min. shares compounds with SENP7 block. 6,200 tested, 60% active. inhibition, % at 12.5 µM. AID 488918, 2010;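 active = mean inhibition above about 50%, limit read from the data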;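 also: plate controls were enzyme with DMSO for no effect and wells without caspase-3 for full effect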
SENP luc ctr = luminescence interference (SENP counter-screen) | shares compounds with SENP7 block | Pre-incubated SENP8/Z-RLRGG-aminoluciferin, luciferase luminescence interference | inhibition, % at 12.5 µM | 6,200 tested, 39% active | AID 488919;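 active = mean inhibition above about 50% when retested at one dose, limit read from the data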;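 also: plate controls were DMSO wells with completed reaction for no effect and substrate without enzyme for full effect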
Active calls of the source: *; x = not tested or not shown. Most compounds without a hit are left out; they make up all but 3% or so of the library.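 The calls were made as follows, unless noted: active = mean inhibition above about 50% in the one-dose retest (limit read from the data); inactive = the rest.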

SMILES | SENP7 block | SENP8 block-1 | SENP6 block | SENP8 block-2 | Apaf-1 inh | UBC13 inh | SENP8 conf | SENP6 conf | SENP7 conf | Casp3 SENP sel | SENP luc ctr
C/C(=N/NC(=O)c1ccccn1)c1ccco1 | 1.9 | 62.5* | 66.6* | 3.4 | -8.2 | -6.2 | 76.3* | 67.0* | 90.1* | 92.2* | 70.6*
Cc1noc(C)c1C(=O)Nc1nc2ccc(F)cc2s1 | 100.4* | 98.6* | 0.2 | -70.8 | 8.2 | 3.2 | 97.0* | 99.7* | 103.1* | 98.6* | 47.5
CC(C)OCCc1cccc[n+]1[O-] | x | x | x | 14.7 | x | x | x | x | x | x | x
COCCn1c(=S)[nH]c2cc(C(=O)NC3CCCC(C)C3C)ccc2c1=O (centres undefined) | x | x | x | 11.8 | x | x | x | x | x | x | x
CC1=NN(C(N)=S)C(=O)C1N=Nc1ccccc1C (centres undefined) | 47.7 | 75.0* | -2.3 | 34.7 | 2.7 | -31.9 | 31.0 | 41.2 | 58.1* | 70.1* | 23.0
COc1ccc(OC)c(CN2C(=O)CSCC2(C)C(=O)Nc2c(C)cccc2C)c1 (centres undefined) | x | x | x | 18.7 | x | x | x | x | x | x | x
NC(=O)c1ccccc1OCC(=O)Nc1ccc(Cl)c(Cl)c1 | 26.6 | 17.6 | 51.6* | 12.8 | -6.9 | 17.4 | 15.3 | 21.1 | 63.6* | 23.8 | 11.0
COc1ccc(C(=O)O/N=C(\N)c2ccccn2)cc1 | 100.7* | 96.1* | 96.8* | 13.7 | 9.4 | 2.9 | 99.2* | 100.5* | 103.7* | 99.3* | 97.0*
Cc1ccc(CC(=O)Nc2ncc([N+](=O)[O-])s2)cc1 | 63.5* | 87.5* | 90.7* | -174.9 | 1.1 | 4.3 | 93.0* | 92.8* | 99.1* | 91.0* | 55.2*
CCN(CC)c1ccc(C(=O)OCC(=O)Nc2sccc2C#N)cc1 | 5.6 | 21.4 | 69.3* | -9.8 | 11.7 | -21.3 | 38.0 | 42.1 | 69.9* | 21.0 | 36.7
C[C@H](c1ccccc1)N1C[C@H](COCc2ccccc2)Oc2cc(N3CCC[C@H]3C(N)=O)ccc2S1(=O)=O | x | x | x | 18.6 | x | x | x | x | x | x | x
O=C(Nc1ccc(F)cc1)Nc1ccc(N2CCOCC2)c2nonc12 | 57.3* | 3.8 | 17.4 | 28.5 | 5.8 | 2.4 | 3.5 | 12.0 | 43.5 | 43.6 | 16.7
COc1cccc(OC)c1C1=CC(=O)C[C@H](c2ccc3c(c2)OCO3)C1 | -4.6 | -0.5 | -15.5 | 16.8 | 17.2 | -11.1 | x | x | x | x | x
CC[C@@H]1CC2=C(C(=O)OC(C)(C)O2)[C@H](c2ccc(Cl)cc2)O1 | x | x | x | 16.7 | x | x | x | x | x | x | x
O=C(/C=C/Nc1ccc(Nc2ccccc2)cc1)c1cccs1 | x | x | x | 16.5 | x | x | x | x | x | x | x
CC(C(=O)NC1CCCC1)n1c(C2CCCC2)nc2ccccc21 (centres undefined) | x | x | x | 13.9 | x | x | x | x | x | x | x
O=C(Nc1nc2c(Cl)cccc2s1)c1ccc([N+](=O)[O-])o1 | 6.7 | 43.3 | 59.2* | 4.6 | -119.8 | -15.8 | 35.2 | 41.8 | 77.3* | 25.7 | 46.5
COc1ccc(CNC(=O)c2csc3c2CCCC3)cc1 | -2.3 | -5.5 | -16.6 | 10.9 | 10.3 | -4.8 | x | x | x | x | x
C/C(=N\Nc1nccnc1Cl)c1ccc(O)c(C)c1 | 93.5* | 31.3 | 53.8* | -28.6 | -3.7 | -6.1 | 43.4 | 47.5 | 75.0* | 76.5* | 55.5*
Cc1c(C)c2ccc(OCC(=O)Nc3ccccn3)cc2oc1=O | 95.5* | 48.3 | 63.7* | -340.8 | -14.0 | 12.6 | 17.7 | 8.0 | -2.1 | 11.3 | -8.5
Cc1ccn(-c2ccc(NC(=O)c3cccs3)cc2)n1 | 80.4* | 74.2* | 84.7* | 5.1 | 1.7 | 7.0 | 77.9* | 76.2* | 94.5* | 87.6* | 82.5*
NC(=O)c1ccc(-c2ncc(-c3ccccc3)o2)cc1 | 52.1* | 13.9 | -34.8 | -306.6 | 7.0 | 12.6 | 27.4 | 52.0* | 59.4* | 39.8 | 8.5
Cc1ccc(S(=O)(=O)N2C[C@H]3C(=O)C[C@@H](c4ccc(Cl)cc4)N(S(=O)(=O)c4ccc(C)cc4)[C@H]3C[C@H]2c2ccc(Cl)cc2)cc1 | x | x | x | 14.1 | x | x | x | x | x | x | x
N#C/C(=C(/O)c1cc2ccccc2o1)c1nc2ccccc2s1 | 70.2* | 95.5* | -6.6 | -18.0 | 13.4 | 6.3 | -2.1 | 32.4 | 28.1 | 17.7 | 60.6*
Cc1ccc(-c2nnc(-c3cccnc3)o2)cc1 | -11.1 | -7.8 | -22.4 | -1.1 | 6.0 | -2.0 | x | x | x | x | x
SMILES | SENP7 block | SENP8 block-1 | SENP6 block | SENP8 block-2 | Apaf-1 inh | UBC13 inh | SENP8 conf | SENP6 conf | SENP7 conf | Casp3 SENP sel | SENP luc ctr
CC(=O)c1cccc(NC(=O)c2ccc3c(c2)CCCC3)c1 | 14.4 | 20.5 | 36.6 | 5.6 | 7.2 | -3.9 | x | x | x | x | x
CCc1nc2c(OCC(N)=O)cccn2c1N(C)C(=O)C(C)C | x | x | x | 6.5 | x | x | x | x | x | x | x
CC1(C)OCC(C2CC(c3ccccc3)NS(=O)(=O)O2)O1 (centres undefined) | 9.7 | -12.6 | -11.1 | 10.2 | 0.4 | -11.6 | x | x | x | x | x
COc1ccc(-c2oc3c(c2C#CC(C)(C)O)C(OC)CCC3)cc1 (centres undefined) | x | x | x | -391.6 | x | x | x | x | x | x | x
COc1ccccc1C=NN1C(=O)CSC1=S | x | x | x | -5.6 | x | x | x | x | x | x | x
O=C1c2ccccc2C(=O)C1c1ccnc2ccccc12 | 99.2* | 85.4* | 79.0* | 28.3 | 4.9 | -18.4 | 83.9* | 89.0* | 99.8* | 93.6* | 20.9
O=C(O)c1ccc(N/N=C/c2ccnc3ccccc23)cc1 | 91.8* | 81.9* | 91.1* | 10.9 | -11.1 | -4.1 | 77.0* | 90.5* | 92.2* | 68.6* | 10.5
COc1ccc2oc(C(=O)Nc3ccc(C)cn3)c(C)c2c1 | 39.6 | -7.8 | -1.8 | -85.6 | -0.4 | 22.0 | x | x | x | x | x
CCOC(=O)Cn1c2ccccc2c2nc(C)sc21 | -6.6 | 2.3 | 14.6 | 18.5 | -7.9 | 1.3 | x | x | x | x | x
Cc1cc(C)cc(OCC(O)CN2CCC(CN3C(=O)c4cccc5cccc(c45)C3=O)CC2)c1 (centres undefined) | 2.8 | -0.8 | -2.5 | -139.1 | 32.7 | 44.9 | x | x | x | x | x
COc1ccc(/C=C2\COc3ccccc3C2=O)c(OC)c1 | -27.3 | -37.0 | 2.7 | -7.2 | 14.3 | 1.4 | x | x | x | x | x
